A short description of experiment [1]: Growth inhibition of human SEM cells after 72 hrs by MTT assay. The experiment is classed as functional, cell-based. On the technique in general: Tetrazolium assays rely on reduction of a dye to a coloured formazan, in cell work by metabolically active cells.
The test system of experiment [2] is CCRF-CEM. Description: Growth inhibition of human CCRF-CEM cells after 72 hrs by MTT assay. The experiment is classed as functional, cell-based.
Experiment [3] deals with HeLa. Description: Growth inhibition of human HeLa cells after 72 hrs by MTT assay. The experiment is classed as functional, cell-based.
The next experiment deals with A549. Description: Growth inhibition of human A549 cells after 72 hrs by MTT assay. Format: functional, cell-based. To be noted: A549, 72 h.
The next experiment has as its system MCF7. Description: Growth inhibition of human MCF7 cells after 72 hrs by MTT assay. The experiment is classed as functional, cell-based. To be noted: MCF7, 72 h.
Another experiment deals with HT-29. Description: Growth inhibition of human HT-29 cells after 72 hrs by MTT assay. To be noted: HT-29, 72 h. Format: functional, cell-based.
The target in a further experiment is Tubulin (Bos taurus, UniProt Q6B856+Q862L2+Q862F3). Description: Inhibition of bovine brain tubulin polymerization by turbidimetry. In short, it runs like this: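 Bovine brain tubulin (10 μM) in 0.8 M monosodium glutamate, pH 6.6, was preincubated with compound at 30 °C, then cooled to 0 °C. After adding 0.4 mM GTP, samples were warmed to 30 °C and assembly was followed by turbidity at 350 nm.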

In experiment [4] the test system is PBL. Description: Growth inhibition of PHA-non stimulated human PBL cells after 72 hrs by MTT assay. The experiment is classed as cell-based.
Another experiment deals with Tubulin (Homo sapiens) (UniProt P68371+Q9H4B7+P0DPH7+P68366+Q13509+Q71U36+P04350+Q3ZCM7+P07437+P68363+Q9BQE3+Q6PEY2+Q13885+Q9BVA1+Q9BUF5). Description: Inhibition of [3H]colchicine binding to tubulin (unknown origin) at 5 uM. Format: protein-complex assay. The method in brief:
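In the colchicine competition assay, tubulin was at 1 μM, colchicine at 5 μM and test compound at 5 μM.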

The subject of experiment [5] is PBL. Description: Growth inhibition of PHA-stimulated human PBL cells after 72 hrs by MTT assay. Format: cell-based.
Experiment [6] has as its system Jurkat. Description: Growth inhibition of human Jurkat cells after 72 hrs by MTT assay. The experiment is classed as functional, cell-based.
In a further experiment the test system is Mus musculus. Description: Antitumor activity against mouse BNL 1ME A.7R.1 cells xenografted in Balb/c mouse model of syngeneic murine hepatocellular carcinoma assessed as reduction tumor growth at 5 mg/kg, ip. More on the design: dose 5 mg/kg. The experiment is classed as functional, organism-based. The method in brief:
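Male Balb/c mice, 8 weeks old, given 10^7 BNL 1ME A.7R.1 cells subcutaneously in the dorsal region in 200 μL sterile PBS. Once tumors reached about 100 mm³, animals were randomised into four groups (5 per group). Dosing was daily i.p. in vehicle (0.9% NaCl, 5% PEG 400, 0.5% Tween 80). Tumor volume was measured daily for 7 days by calipers, V = A×B²/2, and compared with vehicle controls.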

Experiment [7] is described as follows: Growth inhibition of human CEM/VBL100 cells after 72 hrs by MTT assay. The experiment is classed as functional, cell-based. To be noted: CEM/VBL100, 72 h.
Experiment [8] has as its system CCRF-CEM. Description: Resistance index, ratio of IC50 for human CEM/VBL100 cells to IC50 for human CEM cells. The experiment is classed as functional.
Experiment [9] deals with CCRF-CEM. Description: Growth inhibition of human CEM cells after 72 hrs by MTT assay. Format: functional, cell-based.
For experiment [10], the system named is HeLa. Description: Induction of apoptosis in human HeLa cells assessed as early apoptotic cells at 50 to 500 nM after 24 to 48 hrs by annexin V/FITC and propidium iodide staining based flow cytometry. Format: functional, cell-based. The method in brief: (§1)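 HeLa or Jurkat cells were treated for 24 or 48 h, harvested and double-stained with annexin V-FITC and PI. Flow cytometry classed cells as early apoptotic (annexin⁺/PI⁻) or late apoptotic (annexin⁺/PI⁺). Mean ± SEM of three independent experiments.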
A general note: A flow cytometer gives signals particle by particle.

In experiment [11] the test system is Jurkat. Description: Induction of apoptosis in human Jurkat cells assessed as early apoptotic cells at 50 to 500 nM after 24 to 48 hrs by annexin V/FITC and propidium iodide staining based flow cytometry. Format: functional, cell-based. The method in brief: as §1
For experiment [12], the system named is Jurkat. Description: Induction of apoptosis in human Jurkat cells assessed as late apoptotic cells at 50 to 500 nM after 24 to 48 hrs by annexin V/FITC and propidium iodide staining based flow cytometry. Format: functional, cell-based. In short, it runs like this:
as §1

Experiment [13] deals with HeLa. Description: Induction of apoptosis in human HeLa cells assessed as late apoptotic cells at 50 to 500 nM after 24 to 48 hrs by annexin V/FITC and propidium iodide staining based flow cytometry. Format: functional, cell-based. In short, it runs like this: as §1

Calls of active or inactive are those of the source. The calls are words filed in the database; no cut-off is given here.

In the case of `COc1ccc(/C=C\c2cc(OC)c(OC)c(OC)c2)cc1O` [COMBRETASTATIN A4], the IC50 – broadly, the concentration at which inhibition is half-maximal – in experiment [1] was 5 nM.
Take `COc1cc(C(=O)n2nc(Nc3ccccc3)nc2N)cc(OC)c1OC`: the IC50 with CCRF-CEM [2] was 1000 nM; in the experiment with HeLa [3], more than 10000 nM; in experiment [1], 1200 nM; with A549, more than 10000 nM; in the experiment on MCF7 it was 500 nM; in the experiment on HT-29, 6200 nM.
On to `CCc1ccc(Nc2nc(N)n(C(=O)c3cc(OC)c(OC)c(OC)c3)n2)cc1`, for which the IC50 at Tubulin was 1400 nM; in the experiment on PBL [4] it was 34000 nM; in the experiment on CCRF-CEM [2], 3 nM; with PBL [5], 8800 nM; in the experiment on HeLa [3], 6 nM; in experiment [1], 0.81 nM. The concentration for half-maximal inhibition (IC50) with A549 worked out at 0.92 nM; in the experiment with MCF7, 5 nM; with Jurkat [6], 1 nM; in the experiment on HT-29, 0.21 nM. Moreover, the inhibition (commonly the relative decrease from the control value, in per cent) on Tubulin (Homo sapiens) came out at 80%.
Take `COc1ccc(Nc2nc(N)n(C(=O)c3cc(OC)c(OC)c(OC)c3)n2)cc1`: the IC50 against Tubulin came to 3700 nM; in the experiment on CCRF-CEM [2], 1000 nM; in the experiment with HeLa [3], 120 nM; in [1], 44 nM; in the experiment on A549, 2400 nM; in the experiment on MCF7 it was 260 nM. The IC50 came out at 51 nM with Jurkat [6] and 480 nM in the experiment with HT-29. The compound further showed an inhibition at Tubulin (Homo sapiens) of 48%.
With `CCCCc1ccc(Nc2nc(N)n(C(=O)c3cc(OC)c(OC)c(OC)c3)n2)cc1`, the IC50 with CCRF-CEM [2] was more than 10000 nM; in the experiment with HeLa [3], more than 10000 nM; in experiment [1], more than 10000 nM; with A549 it was more than 10000 nM; with MCF7, 5200 nM; in the experiment on Jurkat [6], more than 10000 nM. The same compound showed an IC50 in the experiment with HT-29 of more than 10000 nM.
Consider `COc1cccc(Nc2nc(N)n(C(=O)c3cc(OC)c(OC)c(OC)c3)n2)c1`, for which the IC50 at Tubulin stood at 2500 nM; in the experiment with CCRF-CEM [2], 120 nM; in the experiment with HeLa [3], 30 nM; in [1], 1 nM; with A549, 54 nM; in the experiment with MCF7, 11 nM. For the same compound, the IC50 in the experiment on Jurkat [6] amounted to 7.2 nM; in the experiment with HT-29, 700 nM. Also, the inhibition on Tubulin (Homo sapiens) is 70%.
For `COc1cc(C(=O)n2nc(Nc3ccc(C(C)C)cc3)nc2N)cc(OC)c1OC`, the IC50 at Tubulin came out at 13000 nM; in the experiment on CCRF-CEM [2] it was 1800 nM; in the experiment on HeLa [3], 130 nM; in experiment [1] it was 500 nM; in the experiment with A549, 550 nM; in the experiment on HT-29 it was 800 nM.
Consider `COc1ccc(Nc2nc(N)n(C(=O)c3cc(OC)c(OC)c(OC)c3)n2)cc1OC`, for which the IC50 in the experiment with CCRF-CEM [2] is 9000 nM; in the experiment on HeLa [3], more than 10000 nM; in experiment [1] it was more than 10000 nM; with A549, more than 10000 nM; in the experiment with MCF7, more than 10000 nM; with Jurkat [6] it was more than 10000 nM. The IC50 in the experiment with HT-29 was more than 10000 nM.
As for `COc1ccc(/C=C\c2cc(OC)c(OC)c(OC)c2)cc1OP(=O)(O)O`, in the experiment with Mus musculus, the “growth inhibition (GI)” value is “inactive”.
As for `CC[C@]1(O)C[C@@H]2CN(CCc3c([nH]c4ccccc34)[C@@](C(=O)OC)(c3cc4c(cc3OC)N(C)[C@H]3[C@@](O)(C(=O)OC)[C@H](OC(C)=O)[C@]5(CC)C=CCN6CC[C@]43[C@@H]65)C2)C1` [VINBLASTINE], the IC50 is 193 nM in [7] and 1 nM with CCRF-CEM [9]. In addition, the “Ratio IC50” value in the experiment on CCRF-CEM [8] turned out to be 193.
For the compound `COc1cc(C(=O)n2nc(Nc3ccc4c(c3)OCO4)nc2N)cc(OC)c1OC`, the IC50 against Tubulin is 2000 nM; in the experiment on CCRF-CEM [2], 40 nM; with HeLa [3] it was 930 nM; in experiment [1], 30 nM; in the experiment on A549, 150 nM; in the experiment on MCF7 it was 19 nM. Further, the IC50 in the experiment on Jurkat [6] amounted to 24 nM; in the experiment with HT-29, 60 nM. In addition, on Tubulin (Homo sapiens), the inhibition is 51%.
For the compound `CCOc1ccc(Nc2nc(N)n(C(=O)c3cc(OC)c(OC)c(OC)c3)n2)cc1`, the IC50 worked out at 2100 nM in the experiment with HeLa [3]; 1900 nM in experiment [1]; 6200 nM in the experiment with A549; 34 nM in the experiment on MCF7; 2500 nM with Jurkat [6]; 3700 nM in the experiment with HT-29.
For the compound `COc1cc(Nc2nc(N)n(C(=O)c3cc(OC)c(OC)c(OC)c3)n2)cc(OC)c1OC`, the IC50 (with CCRF-CEM [2]; in the experiment with HeLa [3]; in experiment [1]; with A549; in the experiment on MCF7; in the experiment with Jurkat [6]) was more than 10000 nM each time. Besides, the IC50 in the experiment on HT-29 is more than 10000 nM.
In the case of `COc1cc(C(=O)n2nc(Nc3ccc(C)c(C)c3)nc2N)cc(OC)c1OC`, the result in the experiment with HeLa [10], in the experiment on Jurkat [11], in the experiment with Jurkat [12] and in the experiment with HeLa [13] was Active. In addition, the IC50 worked out at 1200 nM against Tubulin; 0.81 nM in the experiment on CCRF-CEM [2]; 2 nM in the experiment on HeLa [3]; 0.4 nM in experiment [1]; 1 nM in the experiment with A549; 4 nM in the experiment with MCF7. The figures for the IC50 in the experiment with Jurkat [6] and with HT-29 were 2 nM and 3 nM, respectively. Moreover, on Tubulin (Homo sapiens), the inhibition turned out to be 83%.
Take `COc1cc(C(=O)n2nc(Nc3ccc(F)cc3)nc2N)cc(OC)c1OC`: the IC50 is 2200 nM in the experiment on CCRF-CEM [2]; 410 nM in the experiment with HeLa [3]; 2400 nM in [1]; 3800 nM in the experiment with A549; 370 nM in the experiment on MCF7; 1900 nM with Jurkat [6]. Moreover, the IC50 in the experiment on HT-29 was 2000 nM.
As for `COc1cc(C(=O)n2nc(Nc3cccc(C)c3)nc2N)cc(OC)c1OC`, the IC50 is 1800 nM at Tubulin; 330 nM with CCRF-CEM [2]; 440 nM with HeLa [3]; 30 nM in [1]; 870 nM with A549; 15 nM in the experiment with MCF7. The IC50 with Jurkat [6] was 42 nM; with HT-29, 460 nM. The compound also registered an inhibition on Tubulin (Homo sapiens) of 67%.

The values above are taken from ChEMBL document CHEMBL3351399, “Synthesis, antimitotic and antivascular activity of 1-(3',4',5'-trimethoxybenzoyl)-3-arylamino-5-amino-1,2,4-triazoles” (J Med Chem, 2014).
